Test system: MDA-MB-231
Experiment: Anticancer activity against human MDA-MB-231 cells assessed as cell growth promotion at 10^-5 M after 48 hrs by SRB assay relative to control
Assay type: functional

Compound	Activity [%]
O=C(Nc1ccccc1C(=O)Nc1ccc(/C=C/c2ccc(O)cc2)cc1)c1ccccc1	76.35
C(=C\c1nc2ccccc2nc1SCc1nc2ccccc2[nH]1)/c1ccccc1	77.23

Test system: not listed separately
Experiment: Anticancer activity against human […] cells assessed as cell growth promotion at 10^-5 M after 48 hrs by SRB assay relative to control
Assay type: functional

Compound	Activity [%]
O=C(Nc1ccccc1C(=O)Nc1ccc(/C=C/c2ccc(O)cc2)cc1)c1ccccc1	53.22
C(=C\c1nc2ccccc2nc1SCc1nc2ccccc2[nH]1)/c1ccccc1	47.73

Test system: EKVX
Experiment: Anticancer activity against human EKVX cells assessed as cell growth promotion at 10^-5 M after 48 hrs by SRB assay relative to control
Assay type: functional

Compound	Activity [%]
O=C(Nc1ccccc1C(=O)Nc1ccc(/C=C/c2ccc(O)cc2)cc1)c1ccccc1	85.24
C(=C\c1nc2ccccc2nc1SCc1nc2ccccc2[nH]1)/c1ccccc1	22.23

Test system: not listed separately
Experiment: Anticancer activity against human Hs 578T cells assessed as cell growth promotion at 10^-5 M after 48 hrs by SRB assay relative to control
Assay type: functional

Compound	Activity [%]
O=C(Nc1ccccc1C(=O)Nc1ccc(/C=C/c2ccc(O)cc2)cc1)c1ccccc1	104
C(=C\c1nc2ccccc2nc1SCc1nc2ccccc2[nH]1)/c1ccccc1	90.1

Test system: SK-OV-3
Experiment: Anticancer activity against human SKOV3 cells assessed as cell growth promotion at 10^-5 M after 48 hrs by SRB assay relative to control
Assay type: functional

Compound	Activity [%]
O=C(Nc1ccccc1C(=O)Nc1ccc(/C=C/c2ccc(O)cc2)cc1)c1ccccc1	92.69
C(=C\c1nc2ccccc2nc1SCc1nc2ccccc2[nH]1)/c1ccccc1	73.61

Test system: SR
Experiment: Anticancer activity against human SR cells assessed as cell growth promotion at 10^-5 M after 48 hrs by SRB assay relative to control
Assay type: functional

Compound	Activity [%]
O=C(Nc1ccccc1C(=O)Nc1ccc(/C=C/c2ccc(O)cc2)cc1)c1ccccc1	94.97
C(=C\c1nc2ccccc2nc1SCc1nc2ccccc2[nH]1)/c1ccccc1	83.8

Test system: CAKI-1
Experiment: Anticancer activity against human Caki1 cells assessed as cell growth promotion at 10^-5 M after 48 hrs by SRB assay relative to control
Assay type: functional

Compound	Activity [%]
O=C(Nc1ccccc1C(=O)Nc1ccc(/C=C/c2ccc(O)cc2)cc1)c1ccccc1	70.25
C(=C\c1nc2ccccc2nc1SCc1nc2ccccc2[nH]1)/c1ccccc1	77.88

Test system: MDA-MB-435
Experiment: Anticancer activity against human MDA-MB-435 cells assessed as cell growth promotion at 10^-5 M after 48 hrs by SRB assay relative to control
Assay type: functional

Compound	Activity [%]
O=C(Nc1ccccc1C(=O)Nc1ccc(/C=C/c2ccc(O)cc2)cc1)c1ccccc1	86.41
C(=C\c1nc2ccccc2nc1SCc1nc2ccccc2[nH]1)/c1ccccc1	88.93

Test system: UO-31
Experiment: Anticancer activity against human UO31 cells assessed as cell growth promotion at 10^-5 M after 48 hrs by SRB assay relative to control
Assay type: functional

Compound	Activity [%]
O=C(Nc1ccccc1C(=O)Nc1ccc(/C=C/c2ccc(O)cc2)cc1)c1ccccc1	39.29
C(=C\c1nc2ccccc2nc1SCc1nc2ccccc2[nH]1)/c1ccccc1	58.6

Test system: NCI-H460
Experiment: Anticancer activity against human NCI-H460 cells assessed as cell growth promotion at 10^-5 M after 48 hrs by SRB assay relative to control
Assay type: functional

Compound	Activity [%]
O=C(Nc1ccccc1C(=O)Nc1ccc(/C=C/c2ccc(O)cc2)cc1)c1ccccc1	92.1
C(=C\c1nc2ccccc2nc1SCc1nc2ccccc2[nH]1)/c1ccccc1	70.22

Test system: NCI/ADR-RES
Experiment: Anticancer activity against human NCI/ADR-RES cells assessed as cell growth promotion at 10^-5 M after 48 hrs by SRB assay relative to control
Assay type: functional

Compound	Activity [%]
O=C(Nc1ccccc1C(=O)Nc1ccc(/C=C/c2ccc(O)cc2)cc1)c1ccccc1	71.73
C(=C\c1nc2ccccc2nc1SCc1nc2ccccc2[nH]1)/c1ccccc1	53.22

Test system: A498
Experiment: Anticancer activity against human A498 cells assessed as cell growth promotion at 10^-5 M after 48 hrs by SRB assay relative to control
Assay type: functional

Compound	Activity [%]
O=C(Nc1ccccc1C(=O)Nc1ccc(/C=C/c2ccc(O)cc2)cc1)c1ccccc1	85.08
C(=C\c1nc2ccccc2nc1SCc1nc2ccccc2[nH]1)/c1ccccc1	71.11

Test system: UACC-257
Experiment: Anticancer activity against human UACC257 cells assessed as cell growth promotion at 10^-5 M after 48 hrs by SRB assay relative to control
Assay type: functional

Compound	Activity [%]
O=C(Nc1ccccc1C(=O)Nc1ccc(/C=C/c2ccc(O)cc2)cc1)c1ccccc1	94.49
C(=C\c1nc2ccccc2nc1SCc1nc2ccccc2[nH]1)/c1ccccc1	67.72

Test system: SF-268
Experiment: Anticancer activity against human SF268 cells assessed as cell growth promotion at 10^-5 M after 48 hrs by SRB assay relative to control
Assay type: functional

Compound	Activity [%]
O=C(Nc1ccccc1C(=O)Nc1ccc(/C=C/c2ccc(O)cc2)cc1)c1ccccc1	69.03
C(=C\c1nc2ccccc2nc1SCc1nc2ccccc2[nH]1)/c1ccccc1	88.12

Test system: SNB-19
Experiment: Anticancer activity against human SNB19 cells assessed as cell growth promotion at 10^-5 M after 48 hrs by SRB assay relative to control
Assay type: functional

Compound	Activity [%]
O=C(Nc1ccccc1C(=O)Nc1ccc(/C=C/c2ccc(O)cc2)cc1)c1ccccc1	86.41
C(=C\c1nc2ccccc2nc1SCc1nc2ccccc2[nH]1)/c1ccccc1	82.87

Test system: CCRF-CEM
Experiment: Anticancer activity against human CCRF-CEM cells assessed as cell growth promotion at 10^-5 M after 48 hrs by SRB assay relative to control
Assay type: functional

Compound	Activity [%]
O=C(Nc1ccccc1C(=O)Nc1ccc(/C=C/c2ccc(O)cc2)cc1)c1ccccc1	40.37
C(=C\c1nc2ccccc2nc1SCc1nc2ccccc2[nH]1)/c1ccccc1	89.58

Test system: HCT-116
Experiment: Anticancer activity against human HCT116 cells assessed as cell growth promotion at 10^-5 M after 48 hrs by SRB assay relative to control
Assay type: functional

Compound	Activity [%]
O=C(Nc1ccccc1C(=O)Nc1ccc(/C=C/c2ccc(O)cc2)cc1)c1ccccc1	70.71
C(=C\c1nc2ccccc2nc1SCc1nc2ccccc2[nH]1)/c1ccccc1	35.79

Test system: OVCAR-3
Experiment: Anticancer activity against human OVCAR3 cells assessed as cell growth promotion at 10^-5 M after 48 hrs by SRB assay relative to control
Assay type: functional

Compound	Activity [%]
O=C(Nc1ccccc1C(=O)Nc1ccc(/C=C/c2ccc(O)cc2)cc1)c1ccccc1	89.47
C(=C\c1nc2ccccc2nc1SCc1nc2ccccc2[nH]1)/c1ccccc1	65.02

Test system: Malme-3M
Experiment: Anticancer activity against human MALME-3M cells assessed as cell growth promotion at 10^-5 M after 48 hrs by SRB assay relative to control
Assay type: functional

Compound	Activity [%]
O=C(Nc1ccccc1C(=O)Nc1ccc(/C=C/c2ccc(O)cc2)cc1)c1ccccc1	97.53
C(=C\c1nc2ccccc2nc1SCc1nc2ccccc2[nH]1)/c1ccccc1	63.63

Test system: SW-620
Experiment: Anticancer activity against human SW620 cells assessed as cell growth promotion at 10^-5 M after 48 hrs by SRB assay relative to control
Assay type: functional

Compound	Activity [%]
O=C(Nc1ccccc1C(=O)Nc1ccc(/C=C/c2ccc(O)cc2)cc1)c1ccccc1	101
C(=C\c1nc2ccccc2nc1SCc1nc2ccccc2[nH]1)/c1ccccc1	83.03

Test system: HOP-62
Experiment: Anticancer activity against human HOP62 cells assessed as cell growth promotion at 10^-5 M after 48 hrs by SRB assay relative to control
Assay type: functional

Compound	Activity [%]
O=C(Nc1ccccc1C(=O)Nc1ccc(/C=C/c2ccc(O)cc2)cc1)c1ccccc1	95.55
C(=C\c1nc2ccccc2nc1SCc1nc2ccccc2[nH]1)/c1ccccc1	88.3

Test system: SK-MEL-5
Experiment: Anticancer activity against human SK-MEL-5 cells assessed as cell growth promotion at 10^-5 M after 48 hrs by SRB assay relative to control
Assay type: functional

Compound	Activity [%]
O=C(Nc1ccccc1C(=O)Nc1ccc(/C=C/c2ccc(O)cc2)cc1)c1ccccc1	76.71
C(=C\c1nc2ccccc2nc1SCc1nc2ccccc2[nH]1)/c1ccccc1	17.4

Test system: K562
Experiment: Anticancer activity against human K562 cells assessed as cell growth promotion at 10^-5 M after 48 hrs by SRB assay relative to control
Assay type: functional

Compound	Activity [%]
O=C(Nc1ccccc1C(=O)Nc1ccc(/C=C/c2ccc(O)cc2)cc1)c1ccccc1	40.21
C(=C\c1nc2ccccc2nc1SCc1nc2ccccc2[nH]1)/c1ccccc1	61.44

Test system: RXF 393
Experiment: Anticancer activity against human RXF393 cells assessed as cell growth promotion at 10^-5 M after 48 hrs by SRB assay relative to control
Assay type: functional

Compound	Activity [%]
O=C(Nc1ccccc1C(=O)Nc1ccc(/C=C/c2ccc(O)cc2)cc1)c1ccccc1	97.37
C(=C\c1nc2ccccc2nc1SCc1nc2ccccc2[nH]1)/c1ccccc1	97.82

Test system: HCT-15
Experiment: Anticancer activity against human HCT15 cells assessed as cell growth promotion at 10^-5 M after 48 hrs by SRB assay relative to control
Assay type: functional

Compound	Activity [%]
O=C(Nc1ccccc1C(=O)Nc1ccc(/C=C/c2ccc(O)cc2)cc1)c1ccccc1	57.75
C(=C\c1nc2ccccc2nc1SCc1nc2ccccc2[nH]1)/c1ccccc1	96.13

Test system: NCI-H23
Experiment: Anticancer activity against human NCI-H23 cells assessed as cell growth promotion at 10^-5 M after 48 hrs by SRB assay relative to control
Assay type: functional

Compound	Activity [%]
O=C(Nc1ccccc1C(=O)Nc1ccc(/C=C/c2ccc(O)cc2)cc1)c1ccccc1	91.38
C(=C\c1nc2ccccc2nc1SCc1nc2ccccc2[nH]1)/c1ccccc1	52.23

Test system: HL-60(TB)
Experiment: Anticancer activity against human HL-60(TB) cells assessed as cell growth promotion at 10^-5 M after 48 hrs by SRB assay relative to control
Assay type: functional
Outline: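 NCI-60 single-dose screen: compound at 10^-5 M, 48 h at 37 °C, 5% CO2; cells grown in RPMI 1640 with 5% FBS and 2 mM L-glutamine, pre-incubated 24 h before dosing. Adherent cells fixed with cold TCA; endpoint is sulforhodamine B protein staining. Percent growth of treated cells is reported relative to untreated control.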

Compound	Activity [%]
O=C(Nc1ccccc1C(=O)Nc1ccc(/C=C/c2ccc(O)cc2)cc1)c1ccccc1	50.34
C(=C\c1nc2ccccc2nc1SCc1nc2ccccc2[nH]1)/c1ccccc1	77.83

Test system: 786-0
Experiment: Anticancer activity against human 786-0 cells assessed as cell growth promotion at 10^-5 M after 48 hrs by SRB assay relative to control
Assay type: functional

Compound	Activity [%]
O=C(Nc1ccccc1C(=O)Nc1ccc(/C=C/c2ccc(O)cc2)cc1)c1ccccc1	81.43
C(=C\c1nc2ccccc2nc1SCc1nc2ccccc2[nH]1)/c1ccccc1	76.68

Test system: M14
Experiment: Anticancer activity against human M14 cells assessed as cell growth promotion at 10^-5 M after 48 hrs by SRB assay relative to control
Assay type: functional

Compound	Activity [%]
O=C(Nc1ccccc1C(=O)Nc1ccc(/C=C/c2ccc(O)cc2)cc1)c1ccccc1	81.74
C(=C\c1nc2ccccc2nc1SCc1nc2ccccc2[nH]1)/c1ccccc1	76.83

Test system: MOLT-4
Experiment: Anticancer activity against human MOLT4 cells assessed as cell growth promotion at 10^-5 M after 48 hrs by SRB assay relative to control
Assay type: functional

Compound	Activity [%]
O=C(Nc1ccccc1C(=O)Nc1ccc(/C=C/c2ccc(O)cc2)cc1)c1ccccc1	44.21
C(=C\c1nc2ccccc2nc1SCc1nc2ccccc2[nH]1)/c1ccccc1	63.07

Test system: U-251
Experiment: Anticancer activity against human U251 cells assessed as cell growth promotion at 10^-5 M after 48 hrs by SRB assay relative to control
Assay type: functional

Compound	Activity [%]
O=C(Nc1ccccc1C(=O)Nc1ccc(/C=C/c2ccc(O)cc2)cc1)c1ccccc1	103
C(=C\c1nc2ccccc2nc1SCc1nc2ccccc2[nH]1)/c1ccccc1	79.81

Test system: UACC-62
Experiment: Anticancer activity against human UACC62 cells assessed as cell growth promotion at 10^-5 M after 48 hrs by SRB assay relative to control
Assay type: functional

Compound	Activity [%]
O=C(Nc1ccccc1C(=O)Nc1ccc(/C=C/c2ccc(O)cc2)cc1)c1ccccc1	40.16
C(=C\c1nc2ccccc2nc1SCc1nc2ccccc2[nH]1)/c1ccccc1	61.37

Test system: SN12C
Experiment: Anticancer activity against human SN12C cells assessed as cell growth promotion at 10^-5 M after 48 hrs by SRB assay relative to control
Assay type: functional

Compound	Activity [%]
O=C(Nc1ccccc1C(=O)Nc1ccc(/C=C/c2ccc(O)cc2)cc1)c1ccccc1	80.93
C(=C\c1nc2ccccc2nc1SCc1nc2ccccc2[nH]1)/c1ccccc1	74.42

Test system: T47D
Experiment: Anticancer activity against human T47D cells assessed as cell growth promotion at 10^-5 M after 48 hrs by SRB assay relative to control
Assay type: functional

Compound	Activity [%]
O=C(Nc1ccccc1C(=O)Nc1ccc(/C=C/c2ccc(O)cc2)cc1)c1ccccc1	66.17
C(=C\c1nc2ccccc2nc1SCc1nc2ccccc2[nH]1)/c1ccccc1	34.6

Test system: HT-29
Experiment: Anticancer activity against human HT-29 cells assessed as cell growth promotion at 10^-5 M after 48 hrs by SRB assay relative to control
Assay type: functional

Compound	Activity [%]
O=C(Nc1ccccc1C(=O)Nc1ccc(/C=C/c2ccc(O)cc2)cc1)c1ccccc1	97.64

Test system: OVCAR-5
Experiment: Anticancer activity against human OVCAR5 cells assessed as cell growth promotion at 10^-5 M after 48 hrs by SRB assay relative to control
Assay type: functional

Compound	Activity [%]
O=C(Nc1ccccc1C(=O)Nc1ccc(/C=C/c2ccc(O)cc2)cc1)c1ccccc1	96.06
C(=C\c1nc2ccccc2nc1SCc1nc2ccccc2[nH]1)/c1ccccc1	95.41

Test system: NCI-H322M
Experiment: Anticancer activity against human NCI-H322M cells assessed as cell growth promotion at 10^-5 M after 48 hrs by SRB assay relative to control
Assay type: functional

Compound	Activity [%]
O=C(Nc1ccccc1C(=O)Nc1ccc(/C=C/c2ccc(O)cc2)cc1)c1ccccc1	71.88
C(=C\c1nc2ccccc2nc1SCc1nc2ccccc2[nH]1)/c1ccccc1	86.4

Test system: KM12
Experiment: Anticancer activity against human KM12 cells assessed as cell growth promotion at 10^-5 M after 48 hrs by SRB assay relative to control
Assay type: functional

Compound	Activity [%]
O=C(Nc1ccccc1C(=O)Nc1ccc(/C=C/c2ccc(O)cc2)cc1)c1ccccc1	67.28
C(=C\c1nc2ccccc2nc1SCc1nc2ccccc2[nH]1)/c1ccccc1	79.7
